Experimental data reported in ChEMBL document CHEMBL4118029, “Marine Terpenoid Diacylguanidines: Structure, Synthesis, and Biological Evaluation of Naturally Occurring Actinofide and Synthetic Analogues” (2017).

Assays:
Hs 683 = assay: Growth inhibition of human Hs683 cells after 72 hrs by MTT assay; type: functional; conditions: Hs 683, 72 h
Summary of the method: (§1)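 Cells were grown in RPMI with 10% heat-inactivated fetal bovine serum, 4 mM glutamine, 100 μg/mL gentamicin and penicillin–streptomycin (200 units/mL and […]). They were cultured with compound for 72 h, then read by MTT colorimetric assay. GI50 is the concentration cutting growth by 50% relative to untreated control.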

U373 MG = assay: Growth inhibition of human U373 cells after 72 hrs by MTT assay; type: functional, U-373MG ATCC; summary of the method: as §1
A549 = assay: Growth inhibition of human A549 cells after 72 hrs by MTT assay; type: functional; conditions: A549, 72 h; summary of the method: as §1
MCF7 = assay: Growth inhibition of human MCF7 cells after 72 hrs by MTT assay; type: functional; conditions: MCF7, 72 h; summary of the method: as §1
SK-MEL-28 = assay: Growth inhibition of human SK-MEL-28 cells after 72 hrs by MTT assay; type: functional; conditions: SK-MEL-28, 72 h; summary of the method: as §1
B16-F10 = assay: Growth inhibition of mouse B16F10 cells after 72 hrs by MTT assay; type: functional; conditions: B16-F10, 72 h; summary of the method: as §1

**Q.** With CC(C)=CC(=O)NC(=N)N as the molecule, how does the GI50 (Hs 683) read?
**A.** > 100 µM

**Q.** What about the GI50 (U373 MG) of the same molecule?
**A.** > 100 µM

**Q.** And the GI50 (A549)?
**A.** > 100 µM

**Q.** What about the GI50 (MCF7) of the same molecule?
**A.** > 100 µM

**Q.** What about the GI50 (SK-MEL-28) of the same molecule?
**A.** > 100 µM

**Q.** What about the GI50 (B16-F10) of the same molecule?
**A.** 92.8 µM

**Q.** For CC(C)=CCC/C(C)=C/C(=O)NC(=N)NC(=O)/C=C(\C)CCC=C(C)C, which GI50 (Hs 683) is on record?
**A.** 32.7 µM

**Q.** What about the GI50 (U373 MG) of the same molecule?
**A.** 38.9 µM

**Q.** What about the GI50 (A549) of the same molecule?
**A.** 46.9 µM

**Q.** What about the GI50 (MCF7) of the same molecule?
**A.** 42.4 µM

**Q.** And the GI50 (SK-MEL-28)?
**A.** 61.9 µM

**Q.** What about the GI50 (B16-F10) of the same molecule?
**A.** 23.8 µM

**Q.** For CC(C)=CC(=O)NC(=N)NC(=O)C=C(C)C, which GI50 (Hs 683) is on record?
**A.** 60.3 µM

**Q.** And the GI50 (U373 MG)?
**A.** 45.6 µM

**Q.** What about the GI50 (A549) of the same molecule?
**A.** 75.6 µM

**Q.** And the GI50 (MCF7)?
**A.** 59.7 µM

**Q.** What about the GI50 (SK-MEL-28) of the same molecule?
**A.** > 100 µM

**Q.** What about the GI50 (B16-F10) of the same molecule?
**A.** 21.3 µM

**Q.** Which results are given for CC(C)=CCC/C(C)=C/CC/C(C)=C/C(=O)NC(=N)NC(=O)C=C(C)C?
**A.** GI50 (Hs 683): 8.3 µM; GI50 (U373 MG): 15.7 µM; GI50 (A549): 23.4 µM; GI50 (MCF7): 23.4 µM; GI50 (SK-MEL-28): 24.2 µM; GI50 (B16-F10): 7.5 µM

**Q.** Which results are given for C=C1CCCC(C)(C)[C@@H]1CC/C(C)=C/C(=O)NC(=N)NC(=O)C=C(C)C?
**A.** GI50 (Hs 683): 18.1 µM; GI50 (U373 MG): 28.8 µM; GI50 (A549): 29.4 µM; GI50 (MCF7): 28.1 µM; GI50 (SK-MEL-28): 60.5 µM; GI50 (B16-F10): 9.6 µM

**Q.** How did the GI50 (Hs 683) turn out when CC(C)=CCC/C(C)=C/C(=O)NC(=N)N was run?
**A.** 39.4 µM

**Q.** And the GI50 (U373 MG)?
**A.** 46 µM

**Q.** What about the GI50 (A549) of the same molecule?
**A.** 76.5 µM

**Q.** And the GI50 (MCF7)?
**A.** 52.2 µM

**Q.** And the GI50 (SK-MEL-28)?
**A.** 56.3 µM

**Q.** What about the GI50 (B16-F10) of the same molecule?
**A.** 17.1 µM

**Q.** How did the GI50 (Hs 683) turn out when CC(C)=CCC/C(C)=C/CC/C(C)=C/C(=O)NC(=N)N was run?
**A.** 10 µM

**Q.** What about the GI50 (U373 MG) of the same molecule?
**A.** 21 µM

**Q.** What about the GI50 (A549) of the same molecule?
**A.** 13.7 µM

**Q.** And the GI50 (MCF7)?
**A.** 22 µM

**Q.** What about the GI50 (SK-MEL-28) of the same molecule?
**A.** 20.1 µM

**Q.** And the GI50 (B16-F10)?
**A.** 9.2 µM

**Q.** What does the source list for CC(C)=CCC/C(C)=C/CC/C(C)=C/C(=O)NC(=N)NC(=O)/C=C(\C)CC/C=C(\C)CCC=C(C)C?
**A.** GI50 (Hs 683): 6.8 µM; GI50 (U373 MG): 9.2 µM; GI50 (A549): 18.5 µM; GI50 (MCF7): 30.3 µM; GI50 (SK-MEL-28): 42.7 µM; GI50 (B16-F10): 5.7 µM

**Q.** For CC(C)=CCC/C(C)=C/C(=O)NC(=N)NC(=O)C=C(C)C, which GI50 (Hs 683) is on record?
**A.** 31.5 µM

**Q.** And the GI50 (U373 MG)?
**A.** 36.2 µM

**Q.** What about the GI50 (A549) of the same molecule?
**A.** 37.4 µM

**Q.** And the GI50 (MCF7)?
**A.** 41.5 µM

**Q.** What about the GI50 (SK-MEL-28) of the same molecule?
**A.** 53.4 µM

**Q.** And the GI50 (B16-F10)?
**A.** 25 µM

**Q.** With CC(C)=CCC/C(C)=C/CC/C(C)=C/C(=O)NC(=N)NC(=O)/C=C(\C)CCC=C(C)C as the molecule, how does the GI50 (Hs 683) read?
**A.** 37.4 µM

**Q.** What about the GI50 (U373 MG) of the same molecule?
**A.** 35 µM

**Q.** And the GI50 (A549)?
**A.** 38.9 µM

**Q.** What about the GI50 (MCF7) of the same molecule?
**A.** 51.2 µM

**Q.** What about the GI50 (SK-MEL-28) of the same molecule?
**A.** 57.3 µM

**Q.** What about the GI50 (B16-F10) of the same molecule?
**A.** 18.9 µM

**Q.** With COc1cc([C@@H]2c3cc4c(cc3[C@@H](O[C@@H]3O[C@@H]5CO[C@@H](C)O[C@H]5[C@H](O)[C@H]3O)[C@H]3COC(=O)[C@H]23)OCO4)cc(OC)c1O [ETOPOSIDE] as the molecule, how does the GI50 (Hs 683) read?
**A.** 1.5 µM

**Q.** And the GI50 (U373 MG)?
**A.** 24.9 µM

**Q.** And the GI50 (A549)?
**A.** 1.7 µM

**Q.** What about the GI50 (MCF7) of the same molecule?
**A.** 4 µM

**Q.** What about the GI50 (SK-MEL-28) of the same molecule?
**A.** 3.2 µM
